Test results from publication PMC4277779 (Journal of the American Chemical Society, 2014).
Non-standard residues stand in square brackets, D forms with d. No end group written: not given here. Orn = NCCC[C@H](N)C(=O)O

Key:
[1] = ΔδCαH-based β-hairpin population and thermodynamic analysis by NMR; assay type: physicochemical; conditions: relative to parent peptide I, 4 °C, pH 3.8; for ΔΔGfold: calculated for each reporter position and averaged
Procedure, shortened: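 NMR samples were prepared in 100 mM acetate buffer, pH 3.8.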

[2] = Far-UV circular dichroism: effects of pH and temperature; assay type: physicochemical; conditions: 4 to 20 to 37 °C, phosphate buffer
Procedure, shortened: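 Far-UV CD spectra of the test peptides were recorded in phosphate buffer (pH 7.0) and in the NMR buffer (100 mM acetate, pH 3.8). A temperature series at 4, 20 and 37 °C was run in phosphate buffer.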

[3] = 4 °C, cited from earlier work
[4] = aqueous buffer pH 3.8, ref 9a (Syud et al.)

Substance | effect of residue replacement on β-hairpin population (in words) [1] | ΔΔGfold [1] | effect of temperature on far UV CD (in words) [2] | population of the β-hairpin conformation ([3]; aqueous buffer pH 3.8, NMR, ref 9b) | β-hairpin population at reporter position Ile 10 [3, 4] | β-hairpin population at reporter position Orn 8 [3, 4] | β-hairpin population at reporter position Val 3 [3, 4] | β-hairpin population at reporter position Val 5 [3, 4]
Arg-Tyr-Val-Glu-Val-DPro-Gly-Orn-TO+-Ile-Leu-Gln-NH2 [Peptide II] | little effect on β-hairpin population | +0.1 ± 0.2 kcal/mol |  |  |  |  |  | 
Arg-Tyr-Val-Glu-Val-DPro-Gly-Orn-TS+-Ile-Leu-Gln-NH2 [Peptide III] | enhanced β-hairpin population | –0.5 ± 0.4 kcal/mol | does not significantly alter |  |  |  |  | 
Arg-Tyr-Val-TS--Val-DPro-Gly-Orn-Lys-Ile-Leu-Gln-NH2 [Peptide IV] | enhanced β-hairpin population | –0.6 ± 0.3 kcal/mol | does not significantly alter |  |  |  |  | 
RYVEV[dP]G[Orn]KILQ-NH2 [Peptide I] |  |  | does not significantly alter | ~68% | 59% | 65% | 70% | 76%
